Assay outcomes (PubChem)
This is a sample that favours compounds with a hit; in the whole collection about 1.4% have one here.
NR2E3 ag-1: activates human NR2E3 receptor; hit rate 0.35% among 360,000; inhibition of corepressor binding, % at 3.98 µM; Q9Y5X4; CHO-S Gal4-NCOR/VP16-NR2E3 two-hybrid, luciferase;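 active = inhibition above the mean of all tested compounds plus 3 SD, cut at about 70% in these data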;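 note: 0% = DMSO with NR2E3 transfected cells and 100% = cells lacking NR2E3 construct; higher means lower luciferase signal from less NR2E3 corepressor binding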
Target sequence (Q9Y5X4 whole entry, looked up, the tested form may be a part): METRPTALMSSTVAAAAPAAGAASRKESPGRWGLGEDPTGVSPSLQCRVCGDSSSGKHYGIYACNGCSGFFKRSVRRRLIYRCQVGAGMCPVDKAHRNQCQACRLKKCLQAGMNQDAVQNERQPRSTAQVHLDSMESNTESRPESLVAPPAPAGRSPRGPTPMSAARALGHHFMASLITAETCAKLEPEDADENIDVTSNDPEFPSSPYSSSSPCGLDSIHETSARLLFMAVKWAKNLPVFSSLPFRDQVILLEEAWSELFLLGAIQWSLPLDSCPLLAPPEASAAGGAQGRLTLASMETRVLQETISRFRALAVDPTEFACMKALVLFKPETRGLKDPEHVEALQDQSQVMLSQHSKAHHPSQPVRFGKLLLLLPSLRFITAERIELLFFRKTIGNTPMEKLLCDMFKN
PG9 binder: binds the HIV-1 gp120 antibody PG9 | hit rate 0.43% among 360,000 | inhibition, % at 6.7 µM | TR-FRET gp120-PG9 antibody binding | AID 624416; in the data active = inhibition above about 8.5%
NR2E3 ag-2: agonists of human nuclear receptor NR2E3 | hit rate 0.12% among 320,000 | AID 2300 | GST-NR2E3/biotin-RetCOR TR-FRET, 1536-well | inhibition of corepressor binding, % at 4.78 µM | Q9Y5X4;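 active = percent inhibition above the cutoff of mean plus 3 SD of all tested compounds, set per screening campaign, cut at about 20% in these data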;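 note: 0% = DMSO wells and 100% = biotin wells as full block of FRET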
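Material: NR2E3–RetCOR corepressor complex / Amount: 1.35 nM GST-NR2E3 / Medium: Tris pH 7.5 / Compound: single nominal compound dose of 4.8 µM / Incubation: 5 h at 4 °C / Technique: TR-FRET, Eu(K)-anti-GST donor, streptavidin-D2 acceptor, ex 340, em 617/671 nm / Read-out basis: percent loss of FRET ratio relative to control wells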
NR1D1 modulator: Rev-erb alpha (human) modulation | P20393 | Rev-erbα–FITC-DNA binding, fluorescence polarization, 90 min | activity, % at 10 µM | hit rate 0.79% among 370,000 | AID 1259318;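 active = activity above about 14%, limit read from the data; passing the limit was not always enough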;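 note: 0% = DMSO wells with 35 nM protein and 100% = DMSO wells with 750 nM protein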
Rev-erbA confirm: Rev-erb alpha (human) modulation, hit confirmation. shares compounds with NR1D1 modulator. Rev-erb alpha FITC-DNA binding, fluorescence polarization, 90 min. activation, % at 25 µM. hit rate 61% among 3,000;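 active = activation at or above a set limit, or at least 3 SD above the negative control mean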;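 note: 0% = 35 nM protein with DMSO and 100% = 750 nM protein high control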
RORg DNA counter: counter-screen for Rev-erb alpha modulators: RORgamma DNA binding. shares compounds with NR1D1 modulator. purified RORgamma protein-FITC-DNA binding, fluorescence polarization. IC50, µM. hit rate 8% among 910. AID 1259320;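 active = Compounds whose fitted half-maximal concentration for disrupting protein-DNA binding is below 10 micromolar; the record names Rev-erb in its text, so the target is in doubt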
The depositor's hits bear a star; i = inactive; . = no result shown.

SMILES | NR2E3 ag-1 | PG9 binder | NR2E3 ag-2 | NR1D1 modulator | Rev-erbA confirm | others
O=C1NC(=O)C(=Cc2ccc(N3CCOCC3)o2)C(=O)N1 | -10 | -6 | -7 | 30* | 28*
CCOc1ccc(N=Cc2c(O)n(Cc3ccccc3)c(=S)[nH]c2=O)cc1 | 12 | 1 | 1 | 41* | 10
CC(=O)N1N=C2C3CCN(CC3)C2C1c1ccc(F)cc1 (stereo not given) | -20 | 0 | -7 | 2 | .
CCOC(=O)C1CCCN(c2ccc([N+](=O)[O-])c3nonc23)C1 (stereo not given) | 8 | -1 | . | 57* | 57* | RORg DNA counter=2.5*
CC(C)CC(C)N (stereo not given) | -10 | -1 | 2 | 19* | -3
O=C1COc2ccc(C(=O)COC(=O)Cc3ccccc3)cc2N1 | -20 | 0 | 3 | 5 | .
CP(=O)(Nc1ccc(Cl)cc1)c1nc2c(s1)CCCC2 (stereo not given) | -34 | 1 | -2 | -8 | .
CC(C)CCn1c(=O)c(C(=O)Nc2ccccc2S(N)(=O)=O)c(O)c2ccccc21 | -31 | 8 | -1 | 29* | 21*
Cc1cc(C)cc(N2C(=O)/C(=C\c3ccc(N4CCN(C)CC4)o3)C(=O)NC2=S)c1 | -4 | -6 | -1 | 17* | 11
C[C@@H]1C[C@H]2OC(=O)C3(CO3)[C@H]2[C@H](O)[C@]2(C)C(=O)C3OC3[C@@H]12 (stereo not given in full) | . | . | 4 | . | .
O=c1[nH]c(=O)n(Cc2ccc(F)cc2)c(O)c1C=Nc1ccc(Cl)cc1 | -5 | 1 | 3 | 125* | 9
Cc1c(C(=O)c2cccc3ccccc23)c2cccc3c2n1[C@H](CN1CCOCC1)CO3 | -35 | -3 | 5 | 27* | 16*
Cc1cc(C)c2c(c1)-c1cc(C)nn1C(c1cccnc1)N2 (stereo not given) | -24 | -1 | 2 | 1 | .
Cc1ccc(-n2c(O)c(/C=N/c3ncc(Br)cc3Br)c(=O)[nH]c2=O)cc1 | -22 | -1 | 3 | 131* | 143* | RORg DNA counter=>40
O=c1[nH]c(O)c(N=Nc2ccc([N+](=O)[O-])cc2)c(=O)[nH]1 | 10 | -1 | -3 | -3 | .
O=[N+]([O-])c1ccc(N2CCCC2)c2ccncc12 | -6 | -7 | -1 | 36* | 35* | RORg DNA counter=>40
Nc1c2c(nc3ccccc13)CCN(Cc1ccccc1)C2 | -23 | -1 | -1 | 32* | 34* | RORg DNA counter=>40
CN(C)c1ccc(/C=C/C=C/c2sc3ccccc3[n+]2C)cc1 | 20 | -126 | -13 | -6 | .
CCCCn1c(=O)c(C(=O)Nc2ccccc2C)c(O)c2ccccc21 | -34 | . | 3 | . | .
O=[N+]([O-])c1ccc(NC2CCCC2)c2ccncc12 | 8 | . | 2 | . | .
CCOP(=O)(OCC)OCC | -6 | -1 | 0 | -3 | .
O=C(O)c1ccccc1-c1c2cc(Br)c(=O)cc-2oc2[c]([Hg])c(O)c(Br)cc12 | . | . | . | 118* | 79*
Cc1ccc(C)c(NC(=O)CCNC(=O)N2C[C@H]3C[C@@H](C2)c2cccc(=O)n2C3)c1 | -17 | -3 | -1 | -4 | .
CCCCCn1c(=O)c(C(=O)Nc2ccccc2Cl)c(O)c2ccccc21 | -20 | -1 | 0 | 76* | 33* | RORg DNA counter=i
CCN(CC)C(=O)c1ccc(NC(=O)c2cn(-c3ccccc3)nc2-c2ccc(OC)cc2)cc1 | -13 | -1 | 5 | 4 | .
C=C(C)c1cccc(C(C)(C)NC(=O)NC2CN3CCC2CC3)c1 (stereo not given) | -6 | 0 | -1 | 38* | 46*
CC(=O)C1C(N2CC2)CC2C3CC=C4CC(O)CCC4(C)C3CCC21C (stereo not given) | 6 | 0 | . | 2 | .
Cc1cccc(-c2nc3ccccc3c(=O)n2-n2cccc2)c1 | 3 | 0 | 1 | -1 | .
